Where two headings read alike, the source gives them in different places.
Columns and labels:
[1] = test system: P. falciparum D10 (CQ-S) strain; assay: Antiplasmodial activity against D10 strain; assay type: cell-based, Plasmodium falciparum; conditions: read-out: D10 IC50
[2] = test system: P. falciparum W2 (CQ-R) strain; assay: Antiplasmodial activity against W2 strain; assay type: cell-based, Plasmodium falciparum; conditions: read-out: W2 IC50
[3] = target: P. falciparum 3D7elo1-pfs16-CBG99 late-stage gametocytes; assay: Gametocytocidal luciferase-based assay, 3D7elo1-pfs16-CBG99; assay type: cell-based, Plasmodium falciparum; conditions: read-out: GCT: 3D7elo1-pfs16-CBG99 IC50, 72 h
[4] = test system: P. falciparum strain NF54 asexual blood stage parasites; assay: NF54 asexual blood stage Sybrgreen DNA replication assay; assay type: cell-based, Plasmodium falciparum; conditions: read-out: NF54 IC50, CQ-S strain, 72 h
Outline: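 Asexual NF54 parasites were seeded at 0.83% parasitaemia and 1.5% haematocrit in RPMI1640 with 10% human serum. Serial dilutions were made from DMSO stocks in medium (final DMSO 0.1%). Plates were incubated 72 h at 37 °C under 3% O2 and 4% CO2. Growth was read as SYBR Green fluorescence.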

[5] = target: P. falciparum NF54-HGL gametocytes; assay: NF54-HGL gametocyte luciferase assay; assay type: cell-based, Plasmodium falciparum; conditions: read-out: GCT: NF54-HGL IC50
Outline: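 Gametocytes came from a flask inoculated with 1% asexual parasites at 5% haematocrit in RPMI1640 with 10% human serum. Asexual stages were cleared with 50 mM NAG on days 4–9. Mostly stage IV cells were Percoll-purified on day 11 and plated at 5000 per well (final DMSO 0.1%). After 72 h at 37 °C, 3% O2, 4% CO2, viability was read as ONE-Glo luminescence.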

[6] = test system: Langendorff-isolated rat hearts; assay: Cardiac mechanical function and ECG in Langendorff-isolated rat hearts; conditions: for Effect on left ventricular pressure (LVP): concentration-effect relationship; for Effect on coronary perfusion pressure (CPP): data not shown
Outline: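 Rats heparinised (5000 U/kg) with xylazine (4 mg/kg), decapitated. Hearts perfused retrogradely via aorta at 10 mL/min with Krebs-Henseleit (95% O2-5% CO2, pH 7.4, 37 °C), equilibrated ≥20 min before drug. LVP by intraventricular latex balloon (end-diastolic 10 mmHg), systolic minus diastolic. CPP by inflow-line transducer. Surface ECG at 1 kHz: RR, HR, PQ, QRS, QT, Bazett-corrected QTc.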

PfPMT = target: T1, PfPMT (Plasmodium falciparum, UniProt Q8IDQ9); assay: PfPMT radiochemical methyltransferase assay; assay type: biochemical; conditions: 100 μM
T1 sequence (Q8IDQ9 1-266): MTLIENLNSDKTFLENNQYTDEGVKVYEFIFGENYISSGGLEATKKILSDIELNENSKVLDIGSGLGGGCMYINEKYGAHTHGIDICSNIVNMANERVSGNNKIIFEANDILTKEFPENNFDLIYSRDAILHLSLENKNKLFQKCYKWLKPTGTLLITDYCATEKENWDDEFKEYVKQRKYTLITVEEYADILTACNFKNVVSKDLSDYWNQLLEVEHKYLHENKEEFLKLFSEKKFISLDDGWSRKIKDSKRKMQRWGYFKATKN
Outline: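 Recombinant PfPMT was expressed in and purified from E. coli. Activity was measured radiochemically with 2 µg enzyme in 0.1 M Hepes-KOH pH 8.0, 2 mM Na2EDTA, 10% glycerol and 5% DMSO. The reaction contained 30 µM SAM (including 100 nCi [methyl-14C]SAM) and 55 µM phosphoethanolamine. Inhibitors were screened at 100 µM; values are mean ± SD, n = 3.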

[7] = test system: P. falciparum asexual and sexual stages; conditions: read-out: IC50 against P. falciparum asexual and sexual stages; cited from earlier work
[8] = test system: late stages Plasmodium gametocytes; conditions: read-out: in vitro IC50 against late stages Plasmodium gametocytes; different published assays; cited from earlier work
[9] = test system: male and female NF54 gametes; conditions: cited from earlier work
P. berghei liver stages = assay: P. berghei liver-stage analysis in mouse primary hepatocytes; assay type: cell-based, Plasmodium berghei
Outline: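 Mouse primary hepatocytes were infected with 20'000 mCherry-expressing P. berghei ANKA sporozoites. From 2 h post-infection, cells received a range of test compound concentrations or a matching DMSO control, with medium and drug renewed at 24 h. At 48 h, parasite number and size in unfixed cells were measured by automated microscopy (n = 4, SD). Groups were compared by one-way ANOVA with Dunnett's test.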

Cav1.2 channels = Cav1.2 channels (Rattus norvegicus, UniProt P22002); assay: Whole-cell patch-clamp of IBa1.2 in single rat tail artery myocytes; assay type: cell-based; conditions: 30 μM
Outline: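 Rat tail artery myocytes were isolated enzymatically (collagenase, 37 °C, 40–45 min), kept at 4 °C and used within two days. Whole-cell patch-clamp was run at 20–22 °C. The external solution held 5 mM Ba2+ and 30 mM TEA; the pipette solution was Cs+-based (pCa 8.4, pH 7.4). IBa was evoked by 250-ms pulses to 0 mV from −50 mV at 0.067 Hz, with recording once current had stabilised.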

Sequence of Cav1.2 channels (P22002 whole entry): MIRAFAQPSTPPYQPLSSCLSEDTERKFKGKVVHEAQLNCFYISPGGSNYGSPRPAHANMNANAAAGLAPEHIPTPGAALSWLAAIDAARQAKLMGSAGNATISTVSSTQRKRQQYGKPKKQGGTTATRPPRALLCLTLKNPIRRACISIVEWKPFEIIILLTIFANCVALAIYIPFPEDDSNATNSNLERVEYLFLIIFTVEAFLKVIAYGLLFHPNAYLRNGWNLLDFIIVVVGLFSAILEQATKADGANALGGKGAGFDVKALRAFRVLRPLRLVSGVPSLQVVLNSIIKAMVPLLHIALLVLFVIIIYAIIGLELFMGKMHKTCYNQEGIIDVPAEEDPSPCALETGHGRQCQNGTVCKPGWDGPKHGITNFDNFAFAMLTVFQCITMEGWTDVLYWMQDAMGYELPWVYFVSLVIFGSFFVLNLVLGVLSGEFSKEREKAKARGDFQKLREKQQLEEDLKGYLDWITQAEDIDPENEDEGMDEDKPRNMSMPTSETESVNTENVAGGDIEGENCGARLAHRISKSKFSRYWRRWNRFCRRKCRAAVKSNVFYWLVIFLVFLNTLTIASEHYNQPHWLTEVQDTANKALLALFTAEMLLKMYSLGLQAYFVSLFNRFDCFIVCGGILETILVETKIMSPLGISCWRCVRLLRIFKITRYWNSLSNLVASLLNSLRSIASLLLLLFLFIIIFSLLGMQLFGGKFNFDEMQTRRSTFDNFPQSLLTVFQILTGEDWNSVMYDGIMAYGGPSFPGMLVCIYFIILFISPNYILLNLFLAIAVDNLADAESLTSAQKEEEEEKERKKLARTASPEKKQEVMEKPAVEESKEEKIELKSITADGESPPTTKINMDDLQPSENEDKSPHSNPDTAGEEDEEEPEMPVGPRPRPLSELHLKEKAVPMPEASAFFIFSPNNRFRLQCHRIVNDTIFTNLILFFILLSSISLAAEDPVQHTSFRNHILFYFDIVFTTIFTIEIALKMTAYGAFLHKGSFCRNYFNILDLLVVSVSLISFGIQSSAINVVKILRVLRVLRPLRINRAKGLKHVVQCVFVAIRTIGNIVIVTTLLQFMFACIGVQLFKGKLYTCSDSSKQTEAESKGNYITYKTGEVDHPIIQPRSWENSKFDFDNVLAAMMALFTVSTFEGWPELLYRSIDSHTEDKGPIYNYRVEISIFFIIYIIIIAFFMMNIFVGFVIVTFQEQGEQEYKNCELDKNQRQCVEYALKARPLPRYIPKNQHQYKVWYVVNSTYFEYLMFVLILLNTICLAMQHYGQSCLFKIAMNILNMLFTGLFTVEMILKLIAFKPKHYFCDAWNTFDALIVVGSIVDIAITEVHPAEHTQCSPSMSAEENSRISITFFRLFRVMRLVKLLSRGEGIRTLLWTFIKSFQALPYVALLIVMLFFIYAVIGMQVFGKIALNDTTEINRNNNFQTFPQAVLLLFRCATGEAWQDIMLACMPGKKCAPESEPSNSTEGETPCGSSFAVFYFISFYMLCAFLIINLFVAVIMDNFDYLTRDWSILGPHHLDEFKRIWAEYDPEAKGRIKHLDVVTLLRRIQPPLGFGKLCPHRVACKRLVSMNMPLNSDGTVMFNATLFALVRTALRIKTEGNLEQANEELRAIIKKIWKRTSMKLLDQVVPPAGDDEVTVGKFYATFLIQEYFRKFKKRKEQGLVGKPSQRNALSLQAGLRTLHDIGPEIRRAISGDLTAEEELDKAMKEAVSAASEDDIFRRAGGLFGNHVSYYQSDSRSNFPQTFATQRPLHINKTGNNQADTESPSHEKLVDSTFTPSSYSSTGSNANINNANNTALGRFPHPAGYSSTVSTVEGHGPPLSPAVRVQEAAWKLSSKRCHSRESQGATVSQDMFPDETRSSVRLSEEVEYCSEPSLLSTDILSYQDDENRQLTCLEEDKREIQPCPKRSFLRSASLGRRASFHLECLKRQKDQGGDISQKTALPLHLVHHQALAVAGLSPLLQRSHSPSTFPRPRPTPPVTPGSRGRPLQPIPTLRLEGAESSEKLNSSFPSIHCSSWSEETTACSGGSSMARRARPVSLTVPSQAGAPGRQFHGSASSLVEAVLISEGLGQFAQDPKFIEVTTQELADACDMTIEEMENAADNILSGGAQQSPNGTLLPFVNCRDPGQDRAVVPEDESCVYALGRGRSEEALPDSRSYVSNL
Sequence of Cav1.2 channels (P54290 25-944 partner limits assumed): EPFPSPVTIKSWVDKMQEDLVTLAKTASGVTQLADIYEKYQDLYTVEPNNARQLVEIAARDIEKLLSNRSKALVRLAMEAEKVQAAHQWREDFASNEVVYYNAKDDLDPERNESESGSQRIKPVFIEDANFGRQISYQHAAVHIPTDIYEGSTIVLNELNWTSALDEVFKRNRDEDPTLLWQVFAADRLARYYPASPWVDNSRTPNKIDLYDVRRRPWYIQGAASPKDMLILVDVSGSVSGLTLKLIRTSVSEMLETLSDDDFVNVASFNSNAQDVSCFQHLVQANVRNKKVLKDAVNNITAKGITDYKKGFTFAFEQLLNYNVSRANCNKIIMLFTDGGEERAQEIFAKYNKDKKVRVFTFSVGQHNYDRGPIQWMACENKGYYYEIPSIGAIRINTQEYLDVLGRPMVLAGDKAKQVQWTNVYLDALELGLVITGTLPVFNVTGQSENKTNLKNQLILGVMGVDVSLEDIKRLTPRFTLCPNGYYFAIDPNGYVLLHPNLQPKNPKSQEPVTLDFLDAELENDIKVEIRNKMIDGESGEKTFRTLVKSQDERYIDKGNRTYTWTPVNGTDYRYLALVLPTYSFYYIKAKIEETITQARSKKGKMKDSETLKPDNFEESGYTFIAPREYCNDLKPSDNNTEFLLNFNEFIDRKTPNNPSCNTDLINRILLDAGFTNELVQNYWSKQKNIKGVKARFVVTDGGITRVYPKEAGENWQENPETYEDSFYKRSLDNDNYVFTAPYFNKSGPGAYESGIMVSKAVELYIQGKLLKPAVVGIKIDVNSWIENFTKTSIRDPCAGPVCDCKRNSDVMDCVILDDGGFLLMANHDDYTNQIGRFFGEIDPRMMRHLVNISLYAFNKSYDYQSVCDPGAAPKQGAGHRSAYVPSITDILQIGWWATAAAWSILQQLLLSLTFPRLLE
Sequence of Cav1.2 channels (P54290 945-1091 partner limits assumed): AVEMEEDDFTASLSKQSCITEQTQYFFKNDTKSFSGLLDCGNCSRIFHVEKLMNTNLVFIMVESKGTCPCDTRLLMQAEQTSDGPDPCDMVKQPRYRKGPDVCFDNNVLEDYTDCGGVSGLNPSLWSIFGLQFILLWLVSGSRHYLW
Sequence of Cav1.2 channels (P54287 whole entry partner): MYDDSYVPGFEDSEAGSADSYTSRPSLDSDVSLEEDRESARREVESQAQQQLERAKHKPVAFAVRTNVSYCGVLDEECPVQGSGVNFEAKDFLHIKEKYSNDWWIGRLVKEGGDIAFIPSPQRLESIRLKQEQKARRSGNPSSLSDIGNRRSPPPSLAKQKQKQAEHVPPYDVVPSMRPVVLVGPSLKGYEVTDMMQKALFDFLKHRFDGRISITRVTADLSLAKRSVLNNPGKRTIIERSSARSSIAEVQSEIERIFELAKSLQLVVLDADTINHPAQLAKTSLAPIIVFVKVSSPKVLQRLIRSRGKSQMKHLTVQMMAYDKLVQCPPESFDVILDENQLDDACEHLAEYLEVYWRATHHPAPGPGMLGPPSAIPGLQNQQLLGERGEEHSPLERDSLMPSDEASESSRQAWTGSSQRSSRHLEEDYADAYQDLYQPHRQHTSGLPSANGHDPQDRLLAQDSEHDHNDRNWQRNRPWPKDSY

1-(5-Bromobenzothiophen-2-yl)-N-(piperidin-4-ylmethyl)methanamine [Compound 32]
IC50 ([1]; CQ-S strain, 72 h, pLDH): 1000 nM
IC50 ([2]; CQ-R strain, 72 h, pLDH): 1500 nM
IC50 ([3]; late-stage gametocytes (stage IV–V), luciferase): 1400 nM
IC50 [4]: 730 nM
IC50 ([5]; gametocytes predominantly stage IV, 72 h, luminescence): 53 nM

CCN(CC)CCCC(C)Nc1ccnc2cc(Cl)ccc12 (stereo not shown) [Chloroquine, reference compound]
IC50 ([1]; Plasmodium falciparum, D10, 72 h): 26 nM
IC50 ([2]; Plasmodium falciparum, W2, 72 h): 310 nM

Clc1cc(Br)ccc1-c1ccc(CNCC2CCNCC2)o1 [Compound 1, 1-(5-(4-Bromo-2-chlorophenyl)furan-2-yl)-N-(piperidin-4-ylmethyl)methanamine]
Sinus arrhythmia [6]: 3 out of 4
Effect on left ventricular pressure (LVP) [6]: reduced left ventricular pressure (LVP) in a concentration-dependent manner
Effect on coronary perfusion pressure (CPP) [6]: leaving unaltered coronary perfusion pressure
Inhibitory activity against PfPMT (PfPMT): weak activity
IC50 [7]: < 1000 nM
IC50 [8]: < 1000 nM
Activity on male and female NF54 gametes [9]: activity on both male and female NF54 gametes

CN(C)CCCNCc1ccc(-c2ccc(F)c(Cl)c2)o1 [Compound 2, N-[(5-(3-chloro-4-fluorophenyl)furan-2-yl)methyl]-N′,N′-dimethylpropane-1,3-diamine, reference compound]
IC50 [8]: < 1000 nM

N#Cc1ccc(-c2ccc(CNCC3CCNCC3)o2)cc1 [Compound 24, 1-(5-(4-Cyanophenyl)furan-2-yl)-N-(piperidin-4-3ylmethyl)methanamine]
Inhibitory activity against PfPMT (PfPMT): weak activity

Clc1ccc(-c2ccc(CNCC3CCNCC3)o2)c(-c2ccccc2)c1 [Compound 25, 1-(5-(2-Phenyl-4-chlorophenyl)furan-2-yl)-N-(piperidin-4-ylmethyl)methanamine]
Parasite sizes (P. berghei liver stages; 48 hpi, mouse primary hepatocytes, different concentrations): Neither parasite numbers (Figure 2A) nor parasite sizes (Figure 2B) were significantly influenced
Parasite numbers per well (P. berghei liver stages; 48 h, mouse primary hepatocytes, different concentrations): no liver stage activity
Detached cell formation (P. berghei liver stages; detached cells at 65 hpi vs 48 h number): Neither concentration tested significantly inhibited detached cell formation
Effect on left ventricular pressure (LVP) [6]: reduced left ventricular pressure (LVP) in a concentration-dependent manner
Effect on coronary perfusion pressure (CPP) [6]: leaving unaltered coronary perfusion pressure
Effect on IBa1.2 current (Cav1.2 channels): blocked the current

C[N+](C)(CCCNCc1ccc(-c2ccc(Cl)cc2Br)o1)Cc1ccccc1.[Cl-] [Compound 48, N-Benzyl-3-[(5-(4-chloro-2-bromophenyl)furan-2-yl-methyl)amino]-N,N-dimethylpropan-1-ammonium chloride]
Inhibitory activity against PfPMT (PfPMT): weak activity

CC[C@H](C)[C@H](NC(=O)[C@H]([C@@H](C)CC)N(C)C(C)=O)C(=O)N[C@H](C(=O)N[C@@H](CC(C)C)C(=O)[C@@]1(C)CO1)[C@@H](C)O [Epoxomycin, reference compound]
IC50 ([3]; Plasmodium falciparum): 7 nM
IC50 ([5]; Plasmodium falciparum, NF54, 72 h): 0.7 nM
